We go through 22 compounds from ChEMBL document CHEMBL1781993, “Synthesis and biological evaluation of novel 7-acyl homocamptothecins as Topoisomerase I inhibitors” (Eur J Med Chem, 2011).

For test [1], the target named is T1, Topoisomerase I (Bos taurus) (UniProt Q2HPH0).
T1 sequence (whole entry): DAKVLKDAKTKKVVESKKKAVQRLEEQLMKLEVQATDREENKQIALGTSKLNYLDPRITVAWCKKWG
Nature of the test: Inhibition of calf thymus topoisomerase 1-mediated relaxation of supercoiled pBR322 assessed as increase in cleavable complex level after 15 mins using ethidium bromide staining by UV transilluminator analysis. A digest of the protocol:
(§1)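 Topo I with DNA was reacted with compound at 37 °C for 15 min. Reactions were stopped with SDS (0.5% final), then 6× loading buffer (0.1 mM EDTA, 7% glycerol, 0.01% xylene cyanol FF, 0.01% bromophenol blue) was added. Products were separated by gel. Compound concentrations were 1, 10 and 50 µM, and a topo I plus DNA sample without drug served as reference.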

Test [2] addresses T1, Topoisomerase I (Bos taurus). Put plainly: Inhibition of calf thymus topoisomerase 1-mediated relaxation of supercoiled pBR322 at 10 uM after 15 mins using ethidium bromide staining by UV transilluminator analysis. A digest of the protocol: as §1
Another test has as its system MDA-MB-435. Put plainly: Cytotoxicity against human MDA-MB-435 cells after 3 days by MTT assay. In kind it is functional, cell-based. Particulars: MDA-MB-435, 72 h. The essentials:
(§2)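 After 3 days, MTT (5 mg/mL solution) was added and plates incubated a further 4 h. Formazan was dissolved in DMSO and absorbance read at 570 nm. Survival expressed as percentage of untreated control wells.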
For orientation: Tetrazolium assays rely on reduction of a dye to a coloured formazan, in cell work by metabolically active cells.

The subject of another test is A549. Nature of the test: Cytotoxicity against human A549 cells after 3 days by MTT assay. In kind it is functional, cell-based. Particulars: A549, 72 h. A digest of the protocol:
as §2

In the next test the test system is HCT-116. Put plainly: Cytotoxicity against human HCT116 cells after 3 days by MTT assay. The note with it: HCT-116, 72 h. In kind it is functional, cell-based. The essentials: as §2
Test [3] addresses T1, Topoisomerase I (Bos taurus). Nature of the test: Inhibition of calf thymus topoisomerase 1-mediated relaxation of supercoiled pBR322 assessed as formation of nicked DNA at 1 to 50 uM after 15 mins using ethidium bromide staining by UV transilluminator. The essentials:
as §1

Molecules are shown by their SMILES. Active and inactive are the calls of the source. No cut-off for these calls is given here. Where only a bound is given, the exact number is not on record here.

Regarding `CC[C@@]1(O)C(=O)OCc2c1cc1n(c2=O)Cc2cc3ccccc3nc2-1`, the inhibition entry in test [1] is “Dose-dependent effect”. In addition, the inhibition result in test [2] is “Active”.

As a reminder, the IC50 is the point on the concentration scale where inhibition reaches its midpoint. A low value points to greater potency in that assay. With `CCC1(O)CC(=O)OCc2c1cc1n(c2=O)Cc2c-1nc1ccc(OC)cc1c2C1CCCC1` (racemic), the values for the half-inhibitory concentration (IC50) in the test on MDA-MB-435, in the test with A549 and with HCT-116 were 41.5 nM, 730 nM and 71.4 nM, respectively. The “topoisomerase I inhibition (qualitative call)” value (“topoisomerase I inhibition” below) in test [2] was “Active”.

As to `CCC1(O)CC(=O)OCc2c1cc1n(c2=O)Cc2c-1nc1ccc(OC)cc1c2C1CCCCC1` (racemic), the figures for the IC50 with MDA-MB-435, with A549 and in the test with HCT-116 were 76.1 nM, 657 nM and 118 nM, respectively.

On to `CCC1(O)CC(=O)OCc2c1cc1n(c2=O)Cc2c-1nc1ccc(OC)cc1c2C(=O)C1CC1` (racemic), for which the figures for the IC50 with MDA-MB-435, in the test with A549 and in the test on HCT-116 were 48.2 nM, 2480 nM and 5.93 nM, respectively.

Regarding `CCC1(O)CC(=O)OCc2c1cc1n(c2=O)Cc2c-1nc1ccc(OC)cc1c2C(=O)C1CCCC1` (racemic), in test [1], the inhibition entry is “Dose-dependent effect”. Also, in test [3], the inhibition entry is “Active”. Also, the values for the IC50 with MDA-MB-435, in the test with A549 and in the test with HCT-116 were less than 1 nM, 430 nM and 2.17 nM, respectively. Also, in test [2], the “topoisomerase I inhibition” value is “Active”.

Take `CCC1(O)CC(=O)OCc2c1cc1n(c2=O)Cc2c-1nc1ccc(OC)cc1c2C(=O)C1CCCCC1` (racemic): the IC50 with MDA-MB-435 was less than 1 nM; with A549, 669 nM; with HCT-116 it was 446 nM.

Turning to `CCC(=O)c1c2c(nc3ccc(OC)cc13)-c1cc3c(c(=O)n1C2)COC(=O)CC3(O)CC` (racemic), the results for the half-maximal inhibitory concentration (IC50) in the test with MDA-MB-435, in the test with A549 and with HCT-116 were 63.3 nM, 8960 nM and 56 nM, respectively.

On to `CCCC(=O)c1c2c(nc3ccc(OC)cc13)-c1cc3c(c(=O)n1C2)COC(=O)CC3(O)CC` (racemic), for which the IC50 with MDA-MB-435 turned out to be 198 nM; in the test with A549, 14100 nM; in the test on HCT-116, 268 nM.

On to `CCCCC(=O)c1c2c(nc3ccc(OC)cc13)-c1cc3c(c(=O)n1C2)COC(=O)CC3(O)CC` (racemic), for which the IC50 was found to be 198 nM with MDA-MB-435, 7030 nM with A549 and 277 nM with HCT-116.

For `CCCCCCC(=O)c1c2c(nc3ccc(OC)cc13)-c1cc3c(c(=O)n1C2)COC(=O)CC3(O)CC` (racemic), the half-inhibitory concentration (IC50) in the test with MDA-MB-435 stood at 133 nM; in the test on A549, 478 nM; in the test with HCT-116 it was 317 nM. In addition, the “topoisomerase I inhibition” value in test [2] is “Active”.

Turning to `CCC1(O)CC(=O)OCc2c1cc1n(c2=O)Cc2c-1nc1ccc(OC)cc1c2C(=O)C(C)C` (racemic), the IC50 amounted to 21.6 nM in the test with MDA-MB-435, 2270 nM with A549 and 404 nM in the test with HCT-116.

For `CCC1(O)CC(=O)OCc2c1cc1n(c2=O)Cc2c-1nc1ccc(OC)cc1c2C(=O)c1ccco1` (racemic), the inhibition result in test [1] was “Dose-dependent effect”. In test [3], the inhibition entry was “Active”. The IC50 was 2.18 nM in the test on MDA-MB-435, less than 1 nM with A549 and 294 nM with HCT-116. Besides, the “topoisomerase I inhibition” value in test [2] was “Active”.

In the case of `CCC1(O)CC(=O)OCc2c1cc1n(c2=O)Cc2c-1nc1ccc(OC)cc1c2C(=O)c1cccs1` (racemic), the IC50 amounted to 1610 nM in the test with MDA-MB-435, 607 nM in the test on A549 and 2190 nM in the test with HCT-116. In addition, in test [2], the “topoisomerase I inhibition” value is “Active”.

With `CCC1(O)CC(=O)OCc2c1cc1n(c2=O)Cc2c-1nc1ccc(OC)cc1c2C(=O)c1ccccc1` (racemic), the IC50 in the test with MDA-MB-435 amounted to 2210 nM; in the test with A549, 1770 nM; in the test on HCT-116 it was 2940 nM.

Take `CCC1(O)CC(=O)OCc2c1cc1n(c2=O)Cc2c-1nc1ccc(OC)cc1c2C(=O)c1ccc(Cl)cc1` (racemic): the IC50 with MDA-MB-435 came to 2090 nM; in the test with A549 it was 665 nM; with HCT-116, 3020 nM.

On to `CCC1(O)CC(=O)OCc2c1cc1n(c2=O)Cc2c-1nc1ccc(OC)cc1c2C(=O)c1ccc(F)cc1` (racemic), for which the results for the IC50 in the test with MDA-MB-435, in the test on A549 and in the test on HCT-116 were 15900 nM, 7790 nM and 13100 nM, respectively.

As to `CCC1(O)CC(=O)OCc2c1cc1n(c2=O)Cc2c-1nc1ccc(OC)cc1c2C(=O)c1ccc(C)cc1` (racemic), the IC50 in the test on MDA-MB-435 is 7170 nM; in the test with A549, 3390 nM; in the test on HCT-116, 8170 nM.

On to `CCC1(O)CC(=O)OCc2c1cc1n(c2=O)Cc2c-1nc1ccc(OC)cc1c2C(=O)c1ccc(C(F)(F)F)cc1` (racemic), for which the IC50 was determined as 1480 nM in the test on MDA-MB-435, 625 nM in the test with A549 and 1910 nM with HCT-116. Further, the “topoisomerase I inhibition” value in test [2] was “Active”.

Turning to `CCC1(O)CC(=O)OCc2c1cc1n(c2=O)Cc2c-1nc1ccc(OC)cc1c2C(=O)c1ccc(OC)cc1` (racemic), the IC50 in the test with MDA-MB-435 was 16300 nM; with A549, 9250 nM; with HCT-116, 2070 nM.

Turning to `CCC1(O)CC(=O)OCc2c1cc1n(c2=O)Cc2c-1nc1ccc(OC)cc1c2C(=O)c1cc(C)cc(C)c1` (racemic), the IC50 is more than 100000 nM in the test with MDA-MB-435, 48000 nM with A549 and 26300 nM in the test on HCT-116.

Take `CCC1(O)CC(=O)OCc2c1cc1n(c2=O)Cc2c-1nc1ccc(OC)cc1c2C(=O)c1ccc2ccccc2c1` (racemic): the values for the IC50 in the test on MDA-MB-435, in the test with A549 and in the test on HCT-116 were more than 100000 nM, more than 100000 nM and 22800 nM, respectively.

Consider `CC[C@@]1(O)C(=O)OCc2c1cc1n(c2=O)Cc2cc3c(CN(C)C)c(O)ccc3nc2-1` [TOPOTECAN], for which the IC50 in the test on MDA-MB-435 is 448 nM; in the test on A549, 3160 nM; in the test with HCT-116, 1100 nM.
